Source: PubChem BioAssay
In the library only some 1% were active in any assay of this set; here they are far more common.
PREPL inh: human PREPL enzyme inhibition; Q4J6C6; recombinant PREPL, fluorescence polarization activity-based probe; inhibition, % at 5.96 µM; 320,000 compounds, 0.68% hits; in the data active = inhibition above about 43%
procasp7 counter: counter-screen for procaspase-3 activators: activators of human procaspase-7 | AID 463210 | activation, % at 8.5 µM | P55210 | recombinant procaspase-7, Ac-DEVD-pNA absorbance 405 nm; D23A/D198A/D206A triple mutant, cannot self-cleave; scale: DMSO 0, 5 µM enzyme 100 | 330,000 compounds, 0.093% hits;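 active = percent activation above the screen-wide mean plus 3 SD, cut at about 25% in these data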
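Assay system: Uncleavable procaspase-7 mutant enzyme; Input: 2 µM procaspase-7 mutant as dispensed; Also added: DEVD-pNA substrate; Medium: Zinc-free HEPES pH 7.4 with 300 mM NaCl, 0.01% Triton X-100; Timing: 1 h compound preincubation, 2 h substrate cleavage, 25 °C; Measured by: Epi-absorbance of released pNA at 405 nm, two timepoints.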
LYPLA1 counter: LYPLA1 (human) inhibition in PME1 counter-screen; O75608; recombinant LYPLA1, FP-Rh probe fluorescence polarization; inhibition, % at 5.9 µM; 320,000 compounds, 0.16% hits; AID 2174;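 active = inhibition above the mean of all tested compounds plus 3 SD, set per campaign, cut at about 14% in these data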;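 note: inhibitors block serine hydrolase probe labeling of LYPLA1 so polarization falls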
Target sequence (O75608 whole entry, looked up): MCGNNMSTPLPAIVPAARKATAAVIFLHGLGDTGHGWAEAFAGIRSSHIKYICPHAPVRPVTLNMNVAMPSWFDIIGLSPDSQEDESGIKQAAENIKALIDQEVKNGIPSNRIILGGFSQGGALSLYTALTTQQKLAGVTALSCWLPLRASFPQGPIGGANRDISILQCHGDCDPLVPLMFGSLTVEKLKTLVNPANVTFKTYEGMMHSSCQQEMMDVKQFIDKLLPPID
procasp3 activ: procaspase-3 (human) activation; P42574; recombinant procaspase-3 D3A, Ac-DEVD-pNA absorbance 405 nm; activation, % at 8.5 µM; 330,000 compounds, 0.11% hits;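 active = activation above the mean of all tested compounds plus 3 SD, cut at about 21% in these data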
Target sequence (P42574 whole entry D9A/D28A/D175A): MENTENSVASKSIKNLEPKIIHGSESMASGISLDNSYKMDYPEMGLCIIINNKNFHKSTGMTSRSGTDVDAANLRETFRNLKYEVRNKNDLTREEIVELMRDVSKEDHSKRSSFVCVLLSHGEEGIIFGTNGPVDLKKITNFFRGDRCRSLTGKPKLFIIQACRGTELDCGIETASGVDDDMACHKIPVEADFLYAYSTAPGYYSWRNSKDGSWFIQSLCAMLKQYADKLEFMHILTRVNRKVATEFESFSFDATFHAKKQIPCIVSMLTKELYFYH
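Assay system: Procaspase-3 D3A mutant, all three cleavage aspartates alanine. Buffer or medium: Zinc-free HEPES saline buffer with Triton X-100. Times: 1 h compound preincubation, 2 h substrate hydrolysis at 25 °C. Measured by: 405 nm absorbance of p-nitroaniline, reads at 0 and 120 min. Read-out basis: percent activation relative to control range. Replicates: singlicate.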
LYPLA2 counter: counter-screen for PME1 inhibitors: inhibitors of human LYPLA2 | O95372 | recombinant LYPLA2, FP-Rh probe fluorescence polarization | inhibition, % at 5.9 µM | 320,000 compounds, 0.38% hits;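 active = inhibition above the screen-wide mean plus 3 SD, limit set per campaign, cut at about 26% in these data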
Large screens that a line does not name were inactive.

O=C(c1ccc(Cn2c(=S)[nH]c3ccc(N4CCOCC4)cc3c2=O)cc1)N1CCN(c2ccc(F)cc2)CC1	PREPL inh 63.3
COc1ccc(-c2csc(Cc3nnc(N4CCOCC4)n3-c3ccccc3)n2)cc1	PREPL inh 50.9
CCOC(=O)CN1CC23C=CC(O2)C(C(=O)NC2CCCC2)C3C1=O (stereo not given)	none
COc1cc(C2C(C#N)=C(N)Oc3n[nH]c(C)c32)ccc1OC(=O)c1ccccc1 (stereo not given)	PREPL inh 60.7
CCN1/C(=C/c2cc[n+](C)cc2)C=Cc2cc(C)ccc21	none
CSc1nc(-c2ccccc2)nc(N2CCN(C)CC2)c1C(C)=O	none
CCCCCCCCCCCCCCCC[n+]1ccc(C(N)=O)cc1	none
CC(C)(C)OC(=O)NCCCC1=CC2=CC(=O)C(C)(OC(=O)c3ccc(Cl)nc3)C(=O)C2=CO1 (stereo not given)	LYPLA1 counter 17.9
O=C(N/N=C1/C(=O)c2cccc3cccc1c23)c1ccc(Cl)cc1	LYPLA2 counter 31.3
COc1ccc(/C=C2\SC(N3CCCCC3)=NC2=O)cc1OC	none
c1ccc(CCNc2nc(-c3ccccn3)cs2)cc1	none
CCN(CC)c1ccc2c(-c3ccc(S(=O)(=O)O)cc3S(=O)(=O)[O-])c3ccc(=[N+](CC)CC)cc-3oc2c1	PREPL inh active
Cc1ccc(C(=O)C2CCN(CC(=O)NCc3ccc(F)cc3)CC2)cc1	none
CN1Cc2c(N3CCOCC3)nc3sc(C(=O)c4ccc(Br)cc4)c(N)c3c2CC1(C)C	PREPL inh 68.3
CCOC(=O)/C(C#N)=C/c1c(Oc2cccc(C)c2)nc2c(C)cccn2c1=O	none
c1ccc(CCNc2nc(-c3cccnc3)cs2)cc1	PREPL inh 48.7
CN(C)c1ccc(NC(=O)CCn2c(=S)oc3ccccc32)cc1	PREPL inh 58.4
O=C1c2cccc3cccc(c23)C(=O)N1CCN1CCN(CC(O)COc2ccccc2)CC1 (stereo not given)	LYPLA2 counter 30.8
Cc1ccc(C(=O)Oc2ccccc2N2CCOCC2)cc1	none
Cc1cc(C)n2nc(SCC(=O)N/N=C/c3ccccc3F)nc2n1	PREPL inh 50.0
COC(=O)c1ccc(NC(=O)C(=O)N2CCN(C(=S)Nc3cccc(OC)c3)CC2)cc1	LYPLA2 counter 56.1
O=C(NC1C(=O)NNC1c1ccc(Cl)cc1)c1ccc(F)cc1 (stereo not given)	LYPLA2 counter 37.2
CC1CC(C)(C)CC2(C1)NC(=O)N(CC(=O)NCc1ccccc1F)C2=O (stereo not given)	none
Cc1ccc(C(=O)O/N=C(\c2ccccc2)c2ccncc2)cc1	PREPL inh 88.3
Cc1nn(Cc2ccc(Cl)cc2)c(C)c1NC(=O)c1noc2c1CCCCC2	none
COc1cc(C2NC(=O)NC(C)=C2C(=O)OC(C)C)ccc1OC(=O)c1ccco1 (stereo not given)	PREPL inh 79.4
O=C(O)c1ccc(N/N=C/c2ccc(OC(=O)c3cccc(Cl)c3)cc2)cc1	LYPLA2 counter 41.2
Cc1cc2n(n1)C(c1ccc(N(C)C)cc1)Nc1ccccc1-2 (stereo not given)	procasp7 counter 47.2
CCCCCCC(=O)N1CCC(c2nc3c(nnn3Cc3ccccc3Cl)c(=O)[nH]2)CC1	LYPLA2 counter 38.5
CC(=O)c1cccc(NC(=O)Nc2cc3sccc3n2C)c1	none
N#C/C(=C(/O)c1cccs1)c1nc2ccccc2[nH]1	PREPL inh 76.7
Cc1ccc(Nc2nc(-c3ccccc3)c(CC(=O)O)s2)cc1	PREPL inh 57.7
Nc1cc(Cl)nc(N/N=C/c2c(O)ccc3ccccc23)n1	PREPL inh 43.2
C=CC[C@@H](CC(=O)N(CCO)Cc1ccccc1)C(=O)N[C@H](COC(=O)[C@@H](CC=C)CC(=O)OC(C)(C)C)Cc1c[nH]c2ccccc12	none (no result: LYPLA1 counter, LYPLA2 counter)
CNC(=O)c1c(NC(=O)c2ccc(S(=O)(=O)N3CCCC3)cc2)sc2c1CCN(C(C)C)C2	PREPL inh 44.3
Nc1nonc1N/N=C/c1c(O)ccc2ccccc12	none
O=C(NC(=S)Nc1ccccc1N1CCN(C(=O)c2ccccc2)CC1)c1cccs1	none
Cc1cc(/C=C(\C#N)c2nc3ccccc3[nH]2)c(C)n1C	none
CCOC(=O)C1=C(C)NC(=O)NC1c1ccc(OC(=O)c2ccco2)c(OC)c1 (stereo not given)	PREPL inh 67.2
CCN1CCN(S(=O)(=O)c2ccc(Cl)c(C(=O)N(C)Cc3ccccc3)c2)CC1	none
c1ccc2c(Nc3nc(N4CCOCC4)c4ccccc4n3)cccc2c1	PREPL inh 53.3
Cc1ccc(C(=O)OC2OC(=O)C(Cl)=C2N2CCOCC2)cc1 (stereo not given)	PREPL inh 43.3
CCS(=O)(=O)C1=NN2C(=N)/C(=C\c3ccc(OC(=O)c4ccco4)c(OC)c3)C(=O)N=C2S1	PREPL inh 51.4
c1sc2[n+](c1C13CC4CC(CC(C4)C1)C3)CCS2	none
CC(C)(C)c1cc(NCCCn2ccnc2)n2ncc(-c3ccc(Cl)cc3)c2n1	none
COc1cccc(C2=CC(c3ccc(N(C)C)cc3)n3ncnc3N2)c1 (stereo not given)	PREPL inh 63.0
COc1cccc(NC(=O)COC(=O)/C=C/c2ccc(Cl)cc2Cl)c1	none
Cc1ccsc1/C=N/N=C/c1sccc1C	none
c1ccc(-n2cnc3cc(NCc4ccccn4)ccc32)cc1	PREPL inh 55.0
O=c1[nH]c(Cc2cccs2)nc2scc(-c3ccc(Cl)cc3)c12	PREPL inh 55.1
C=CCN(c1ccccc1)S(=O)(=O)c1cccc(C(=O)OCC(=O)NCCOC)c1	none
Cc1ccc(NC(=O)CN2C(=O)S/C(=C\c3cccn3-c3cccc(C(=O)O)c3)C2=O)c(C)c1	LYPLA2 counter 30.2
CCOc1ccc(-c2cc(C(=O)N3CCCC3)c3ccccc3n2)cc1	none
COc1ccc(NC(=S)Nc2ccc3nc(C)c(C)nc3c2)cc1	none
CC(=O)N1N=C(c2cccs2)CC1c1cccs1 (stereo not given)	none
Cc1cccc(NC(=O)COC(=O)c2cccc3c2C(=O)c2ccccc2C3=O)c1C	PREPL inh 59.1
COc1cc(/C=N/NC(=O)COc2c(C)cc([N+](=O)[O-])cc2C)ccc1OC(=O)c1ccccc1	PREPL inh 70.5
COc1ccc(CCNC(=O)CNC(=O)c2nn(-c3ccc(OC)c(OC)c3)c(=O)c3ccccc23)cc1OC	none
CCC(CO)Oc1cc(NCc2ccncc2)c2ncn(C(C)C)c2c1 (stereo not given)	none (no result: LYPLA1 counter, LYPLA2 counter)
O=C(CSc1nncn1-c1cccnc1)Nc1ccccc1[N+](=O)[O-]	none
COc1ccccc1NS(=O)(=O)c1cccc(C(=O)N2CCN(C/C=C/c3ccccc3)CC2)c1	none
O=S(=O)(c1ccc(NC(=S)N2CCN(c3ccc(O)cc3)CC2)cc1)N1CCOCC1	LYPLA2 counter 35.4
O=C(Nc1ccc(C2=NCCN2)cc1)c1ccc(C(=O)Nc2ccc(C3=NCCN3)cc2)c([N+](=O)[O-])c1	PREPL inh 45.1
